Assay results from ChEMBL document CHEMBL4411287, “Discovery and optimization of a series of 3-substituted indazole derivatives as multi-target kinase inhibitors for the treatment of lung squamous cell carcinoma” (Eur J Med Chem, 2019).

Target: T1, Discoidin domain-containing receptor 2 (Homo sapiens) (UniProt Q16832)
T1 sequence (whole entry): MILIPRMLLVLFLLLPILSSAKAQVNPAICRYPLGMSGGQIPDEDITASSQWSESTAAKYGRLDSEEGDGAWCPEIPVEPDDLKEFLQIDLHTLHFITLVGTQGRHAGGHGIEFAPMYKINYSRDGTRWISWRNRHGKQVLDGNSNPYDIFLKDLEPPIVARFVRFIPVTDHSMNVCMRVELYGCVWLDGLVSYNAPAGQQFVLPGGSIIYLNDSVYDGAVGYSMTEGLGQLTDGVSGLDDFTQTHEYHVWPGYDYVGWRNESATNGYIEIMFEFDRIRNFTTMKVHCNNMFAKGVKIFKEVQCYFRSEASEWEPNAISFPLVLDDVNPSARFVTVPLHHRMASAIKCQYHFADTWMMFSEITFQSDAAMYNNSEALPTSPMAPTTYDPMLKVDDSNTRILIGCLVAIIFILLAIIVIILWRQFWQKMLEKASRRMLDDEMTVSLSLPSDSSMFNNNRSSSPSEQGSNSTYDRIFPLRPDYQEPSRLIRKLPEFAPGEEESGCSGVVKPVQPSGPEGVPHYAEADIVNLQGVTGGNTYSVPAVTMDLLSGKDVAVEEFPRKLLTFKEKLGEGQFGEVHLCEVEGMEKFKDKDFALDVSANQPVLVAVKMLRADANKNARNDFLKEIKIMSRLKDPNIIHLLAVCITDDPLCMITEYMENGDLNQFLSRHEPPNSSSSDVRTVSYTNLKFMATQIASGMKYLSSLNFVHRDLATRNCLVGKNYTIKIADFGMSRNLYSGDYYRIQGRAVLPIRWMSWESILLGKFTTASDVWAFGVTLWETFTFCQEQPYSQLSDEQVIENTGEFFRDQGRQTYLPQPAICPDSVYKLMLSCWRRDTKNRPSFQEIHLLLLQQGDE
Test: Inhibition of DDR2 (unknown origin) at 1000 nM using poly (Glu, Tyr) 4:1 substrate after 60 mins by ELISA relative to control
Summary of the method: (§1)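 ELISA with purified recombinant DDR2 on poly(Glu,Tyr) 4:1 precoated at 20 µg/mL. 10 µM ATP in HEPES pH 7.4 buffer with MgCl2, MnCl2, Na3VO4 and DTT, 1% DMSO; 60 min at 37 °C. Phosphotyrosine detected by PY99 and HRP anti-mouse IgG with o-phenylenediamine at A490. Inhibition = 1−A490/A490control; two separate experiments.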

inhibition [%]	Compound
35.9	Nc1n[nH]c2ccc(-c3cccc(NC(=O)c4cccc(C(F)(F)F)c4)c3)cc12
84.7	O=C(Nc1cccc(C(F)(F)F)c1)c1cccc(-c2ccc3cn[nH]c3c2)c1

Target: T1, Discoidin domain-containing receptor 2 (Homo sapiens)
Test: Inhibition of DDR2 (unknown origin) at 100 nM using poly (Glu, Tyr) 4:1 substrate after 60 mins by ELISA relative to control
Summary of the method: as §1

inhibition [%]	Compound
27.4	Cc1cc(NC(=O)c2cccc(C(F)(F)F)c2)cc(-c2ccc3cn[nH]c3c2)c1
37.3	Cc1ccc(-c2ccc3cn[nH]c3c2)cc1NC(=O)c1cccc(C(F)(F)F)c1
25.8	Cc1ccc(C(=O)Nc2ccc(N3CCN(C)CC3)cc2)cc1-c1ccc2cn[nH]c2c1
41.8	Cc1c(NC(=O)c2cccc(C(F)(F)F)c2)cccc1-c1ccc2cn[nH]c2c1
23.2	Cc1ccc(C(=O)NCc2cccc(N3CCN(C)CC3)c2)cc1-c1ccc2cn[nH]c2c1
13.1	Nc1n[nH]c2ccc(-c3cccc(NC(=O)c4cccc(C(F)(F)F)c4)c3)cc12
58.2	O=C(Nc1cccc(C(F)(F)F)c1)c1cccc(-c2ccc3cn[nH]c3c2)c1
37.3	Cc1ccc(C(=O)Nc2cccc(N3CCN(C)CC3)c2)cc1-c1ccc2cn[nH]c2c1

Target: T2, Discoidin domain-containing receptor 2 (Homo sapiens, UniProt Q16832)
T2 sequence (Q16832 whole entry): T1 sequence (whole entry)
Test: Inhibition of DDR2 (unknown origin) using poly (Glu, Tyr) 4:1 substrate after 60 mins by ELISA

IC50 [nM]	Compound
6.7	Cc1ccc(C(=O)Nc2ccc(CN3CCN(C)CC3)cc2)cc1-c1ccc2cn[nH]c2c1
8	Cc1ccc(C(=O)NCc2cccc(C(F)(F)F)c2)cc1-c1ccc2cn[nH]c2c1
2.7	Cc1ccc(C(=O)Nc2cccc(C(C)(C)C#N)c2)cc1-c1ccc2cn[nH]c2c1
3.9	CCN1CCN(Cc2cc(NC(=O)c3ccc(C)c(-c4ccc5cn[nH]c5c4)c3)cc(C(F)(F)F)c2)CC1
7	Cc1ccc(C(=O)Nc2cc(CN3CCN(C4CCCC4)CC3)cc(C(F)(F)F)c2)cc1-c1ccc2cn[nH]c2c1
1.2	Cc1ccc(C(=O)Nc2cccc(C(C)C)c2)cc1-c1ccc2cn[nH]c2c1
67.9	COc1ccc(NC(=O)c2cccc(C(F)(F)F)c2)cc1-c1ccc2cn[nH]c2c1
9.5	O=C(Nc1ccc(Cl)c(-c2ccc3cn[nH]c3c2)c1)c1cccc(C(F)(F)F)c1
4.7	Cc1ccc(C(=O)Nc2cc(CN3CCN(C)CC3)cc(C(F)(F)F)c2)cc1-c1ccc2cn[nH]c2c1
3.4	Cc1ccc(C(=O)Nc2cc(CN3CCN(CCO)CC3)cc(C(F)(F)F)c2)cc1-c1ccc2cn[nH]c2c1
64.3	O=C(Nc1ccc(F)c(-c2ccc3cn[nH]c3c2)c1)c1cccc(C(F)(F)F)c1
5.5	Cc1ccc(NC(=O)c2cccc(C(F)(F)F)c2)cc1-c1ccc2cn[nH]c2c1
75.9	Cc1ccc(C(=O)Nc2cccc(CN3CCN(C)CC3)c2)cc1-c1ccc2cn[nH]c2c1
